# Screening results from PubChem.
# CAL PDZ FP-1: inhibitors of human CAL PDZ peptide binding; purified CAL PDZ, TMR-peptide fluorescence polarization, 1 h; inhibition, % at 24.9 µM; hit rate 0.92% among 300,000;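 active means mean inhibition of at least 30% with at least half of replicates also reaching 30%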;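 further: 0% = DMSO neutral control and 100% = excess unlabeled competitor peptide PRC23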
# PGC1a acetyl inh: modulators of PGC1a acetylation | hit rate 0.17% among 350,000 | AID 651687 | U2OS PGC1a acetylation, AlphaScreen anti-acetyl-lysine; with virally co-expressed GCN5 acetyltransferase | inhibition, % at 15.6 µM;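 active means every replicate shows inhibition of at least 40%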;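 further: 0% = neutral control wells and 100% = positive control wells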
# miR-122 sensor: inhibitors of miR-122 in Huh7 cells; Huh7 miR-122 Renilla luciferase sensor, 48 h; neutral wells = 0, positive control = 100; activation (reporter increase), % at 12.5 µM; hit rate 0.3% among 340,000; AID 602342;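 active means mean replicate activation score at least 90 and every replicate individually at or above 90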;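 further: higher luciferase means less miR-122 activity so hits act as miR-122 inhibitors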
# ARNT TACC3 PPI: disrupts binding between human ARNT and TACC3 | AID 623870 | hit rate 0.66% among 390,000 | inhibition, % at 9.99 µM | Q9Y6A5 | AlphaScreen His-ARNT PAS-B/GST-TACC3 binding, luminescence; TACC3 fragment carries E629A point mutation;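 active means mean inhibition of replicates at least 50% and at least half of replicates each reaching 50%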;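 further: 0% = complete ARNT plus TACC3 wells and 100% = ARNT alone without TACC3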
# CAL PDZ FP-2: inhibitors of human CAL PDZ peptide binding; Q9HD26; purified CAL PDZ, TMR-peptide fluorescence polarization, 1 h; AID 504414; hit rate 0.02% among 330,000; inhibition, % at 20 µM;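 active means highest replicate inhibition of at least 40%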;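 further: plate controls were DMSO neutral control wells for no effect and unlabeled competitor peptide control wells for full effect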
#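 Material: tagged CAL PDZ domain; buffer or medium: 25 mM sodium phosphate pH 7.4, 150 mM NaCl, TCEP, IgG, Thesit; compound dosing: single point, 20 µM; schedule: 1 h incubation at room temperature before polarization reading; measured by: FP readout, S and P plane fluorescence; read-out basis: percent inhibition from loss of millipolarization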
# F508del corr: CFTR F508del correction in bronchial cells; CFBE cells, YFP halide quenching; stimulated with forskolin plus potentiator P3; % fluorescence drop versus neutral controls; activity (quench increase), % at 7.58 µM; hit rate 0.36% among 350,000; AID 720511;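 active means mean added fluorescence quench of at least 8% versus neutral control, with both replicates also reaching 8%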;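 further: cells transiently co-express mutant CFTR-F508del with the halide-sensitive YFP; corrector assay measuring rescue of mutant channel to the surface after 24 h compound exposure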
# * marks the source's active call; other numbers are inactive results; / = no result shown; [ ] = remark or other dose. Only some compounds are listed: those with a hit (about 1.7% of all), similar ones and a draw of the others.
SMILES,CAL PDZ FP-1,PGC1a acetyl inh,miR-122 sensor,ARNT TACC3 PPI,CAL PDZ FP-2,F508del corr
Fc1cccc(Cn2cc(C(=S)N3CCOCC3)c3ccccc32)c1,2.2,-3.8,176.0*,21.0,-2.0,-4.5
O=C1c2c(O)ccc(O)c2C(=O)c2c(NCCNCCO)ccc(NCCNCCO)c21,-4.3,8.5,3.1,65.0*,4.5,7.6
CC(NC(=O)COc1ccccc1)C(=O)N1CCN(c2ccc(F)cc2)CC1 (stereo unspecified),72.7*,/,/,-3.5,-0.1,-2.5
S=C(Nc1ccc2nccnc2c1)N1CCOCC1,-0.5,4.6,-4.2,45.7*,-0.8,-0.5
Oc1ccc(Br)cc1/C=N/Nc1ncc(-c2ccccc2)cn1,1.1,-3.3,/,-2.9,0.7,-1.3
COc1cc(S(=O)(=O)NC2CCCC2)c(OC)cc1Cl,-6.6,-11.7,293.1*,-4.0,-0.6,/
CC(C)(C)c1ccc(S(=O)(=O)Nc2ccc(C(O)(C(F)(F)F)C(F)(F)F)cc2)cc1,/,-39.0,102.5*,/,/,-0.2
CC1(C)SC(=S)N(/N=C/c2ccccc2O)C1N(O)C(=O)Nc1ccccc1 (stereo unspecified),1.3,14.1,/,48.5*,-2.3,0.5
N[C@H]1CC[C@H](CCn2cc(-c3cccc(F)c3)nn2)O[C@@H]1CO,/,-3.1,/,7.0,/,2.6
COc1ccc(OC)c(/C=N/NC(=O)C(=O)N2CCCC2)c1,/,6.1,/,-19.6,-1.5,2.6
Cc1cc(C)c(S(=O)(=O)N2CCCOC2CNC(=O)C(=O)NCCCn2ccnc2)c(C)c1 (stereo unspecified),-3.7,/,/,-17.0,-0.6,/
C[C@H]1CN([C@@H](C)CO)S(=O)(=O)c2ccc(C3=CCCC3)cc2O[C@@H]1CN(C)Cc1ccccn1,/,-20.3,21.9[16.7 µM],3.5,/,1.5
C[C@H]1CN([C@@H](C)CO)C(=O)c2cc(NC(=O)NC3CCCCC3)ccc2O[C@H]1CN(C)C(=O)Nc1ccccc1,/,9.5,4.8[16.7 µM],-4.1,/,-0.2
O=C(Nc1nc(-c2ccncc2)cs1)c1ccc(S(=O)(=O)N2CCOCC2)cc1,-1.9,/,/,3.2,-2.0,/
O=C(Nc1ccc(Cl)cc1)N[C@@H]1CC[C@@H](CCn2cc(Cc3ccccc3)nn2)O[C@H]1CO,/,-5.9,/,1.7,/,-1.8
C/C=C/c1cnc2c(c1)C(=O)N([C@H](C)CO)C[C@H](C)[C@H](CN(C)C(=O)C1CCC1)O2,/,-5.1,27.5[16.7 µM],/,/,-7.1
CO[C@H]1CN(C)C(=O)c2cc(NC(=O)Cc3ccccc3)ccc2OC[C@@H](C)N(C(C)=O)C[C@@H]1C,/,-0.6,/,-6.1,/,-2.8
O=C(NCC[C@@H]1CC[C@@H](NC(=O)c2cccnc2)[C@H](CO)O1)Nc1ccc(C(F)(F)F)cc1,/,-3.7,/,/,/,2.3
C=CCOc1ccc(Br)cc1CNCCO,97.8*,/,/,-0.9,-0.7,-0.5
COc1cccc(C2C3=C(CCCC3=O)Nc3[nH]n(-c4ccccc4)c(=O)c32)c1 (stereo unspecified),/,-2.1,21.5,-21.7,-0.3,-2.5
C[C@H](CO)N1C[C@H](C)[C@H](CN(C)C(=O)Nc2ccccc2F)Oc2ncc(-c3ccccc3)cc2C1=O,/,-0.5,-5.2[16.7 µM],-3.8,/,5.4
COc1ccc(-n2nnnc2C(c2ccccc2)N2CCN(C/C=C/c3ccccc3)CC2)cc1 (stereo unspecified),/,11.8,5.8,/,/,10.4*
O=C(COC(=O)c1ccc([N+](=O)[O-])s1)Nc1ccccc1,-2.5,12.2,-3.9,2.3,-2.4,/
COc1ccccc1NS(=O)(=O)c1cc(NC(=S)NCC2CCCO2)ccc1C (stereo unspecified),4.6,10.1,99.2*,-0.5,-1.5,-2.8
CCCNC(=O)N1CC2(C1)CN(Cc1ccccn1)[C@H](CO)c1c2c2ccc(OC)cc2n1C,/,5.8,/,/,/,-2.5
SMILES,CAL PDZ FP-1,PGC1a acetyl inh,miR-122 sensor,ARNT TACC3 PPI,CAL PDZ FP-2,F508del corr
Fc1ccc(C(CCNCc2ccccn2)c2ccc(Cl)cc2)cc1 (stereo unspecified),0.9,/,/,47.5*,-1.2,/
COc1ccc(NS(=O)(=O)c2cc(NC(=O)c3ccc(=O)[nH]c3)ccc2C)cc1,1.6,-5.3,99.6*,-5.6,-1.9,0.8
COc1ccc(NC(=O)N[C@@H]2CC[C@H](CCn3cc(-c4ccccc4F)nn3)O[C@H]2CO)cc1,/,61.6*,/,3.6,/,-0.7
CCCS(=O)(=O)c1nc(S(=O)(=O)c2ccc(C)cc2)c(N2CCC3(CC2)OCCO3)s1,57.1*,-7.2,10.1,3.9,-1.0,-1.5
CC1CCC2(CC1)NC(=O)N(CC(=O)NC1CCCCC1C)C2=O (stereo unspecified),33.4*,4.6,-8.6,-0.8,0.7,-5.1
C=CCOc1cccc(C(=O)N2CCCC(CCC(=O)NCc3ccccc3F)C2)c1 (stereo unspecified),73.7*,7.7,/,-22.1,-0.4,-3.4
COCCNC(=O)C[C@H]1CC[C@@H]2[C@H](COC[C@H](O)CN2S(=O)(=O)c2ccccc2C)O1,/,-0.1,-0.6[16.7 µM],4.1,/,6.1
Oc1ccc(CNc2ccccc2F)c2cccnc12,1.7,-5.3,-7.2,48.8*,-2.9,-1.9
COCC(=O)Nc1ccc2c(c1)[C@@H]1C[C@H](CC(=O)N3CCN(C)CC3)O[C@H](CO)[C@@H]1O2,/,1.0,-1.3[16.7 µM],-0.4,/,-2.6
CCCNC(=O)N(C)C[C@@H]1Oc2cc(C3=CCCC3)ccc2S(=O)(=O)N([C@H](C)CO)C[C@@H]1C,/,-6.9,/,-3.4,/,-2.4
CCN(CC(=O)NCc1cccs1)C(=O)c1ccccc1Cl,51.8*,6.1,/,-11.3,-0.9,-1.9
Cc1cc(C(=O)N/N=C/c2ccc([N+](=O)[O-])cc2)c2ccccc2n1,-4.6,4.7,-3.1,1.9,0.2,14.1*
CCC(=O)c1ccc(N2CCCCC2)c(F)c1,161.3*,/,/,-2.7,-1.5,/
COc1cc(C)c(Cl)c(C)c1S(=O)(=O)NCc1cccnc1,-1.6,-3.4,121.3*,-6.3,-0.8,/
C[C@H]1CN([C@@H](C)CO)C(=O)Cc2cc(NC(=O)C3CC3)ccc2O[C@H]1CN(C)Cc1ccc(Cl)c(Cl)c1,/,5.0,-4.3[16.7 µM],46.0*,/,-1.1
